Compounds with a hit are over-represented: about 5.2% of the library has one in this group of screens.
Ecoli WT expand – blocks growth of wild type E. coli BW25113; OD600 absorbance; AID 710; hit rate 0.15% among 98,000; growth inhibition, % at 100 µM;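 active = growth inhibition above about 50% at one test dose, limit read from the data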;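 also: growth measured after 20 h incubation at 37 °C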
M1 ag – agonists of M1 muscarinic receptor; hit rate 3% among 64,000; B-score at 10 µM; CHO-M1 cells, Fluo-4 calcium fluorescence, agonist mode; active compounds read high;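 active = fluorescence rise, raw or as B-score row- and column-corrected plate score, outside the 99.7% band of its plate's samples, either direction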
WNV NS2B-NS3 inh – WNV NS2B-NS3 proteinase inhibition | P06935 | WNV NS2B-NS3 protease, fluorogenic substrate Ex360/Em465; active compounds read low | z-score (test concentration not listed) | hit rate 0.18% among 65,000; in the data active = z-score below about -3
AP complement – orthogonal test for alternative complement pathway inhibitors; Human serum alternative complement pathway, LPS-coated ELISA, C3 deposition; tested in compound mixtures; inhibition, % at 5 µM; hit rate 0.08% among 62,000; AID 1235;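 active = inhibition above 30% in each of the two pooled mixtures holding the compound, so the lower value exceeds 30%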
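Assay system: human serum alternative complement pathway, C3 deposition on LPS-coated wells; Dosing: 5 µM per compound in ten-compound mixtures; Detection: Anti-C3 ELISA, OD 450 nm; Buffer or medium: Mg2+-EGTA GVB++ buffer containing human serum at 1:15 dilution; Timing: 1 h at 37 °C; Replication: two different pools per compound.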
Ecoli tolC – E. coli tolC mutant growth inhibition | E. coli BW25113 tolC mutant growth, OD615 | growth inhibition, % at 10 µM (by protocol) | hit rate 2.2% among 65,000 | AID 573;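 active = growth inhibition at or above a cutoff equal to the mean over every tested compound plus 3 SD, cut at about 60% in these data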;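 also: growth measured after 20 h incubation at 37 °C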
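Signal: optical density read at 615 nm; Assay system: E. coli ΔtolC::kan strain BW25113; Times: 20 h incubation with compound, 37 °C; Dosing: 10 µM final, single dose.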
M1 antag – blocks the rat M1 muscarinic receptor response to acetylcholine. P08482. CHO-M1 cells, Fluo-4 calcium, ACh EC80 antagonist mode; active compounds read low. B-score at 10 µM. hit rate 3.4% among 64,000;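 active = calcium fluorescence response, raw or row-and-column corrected B-score, differing from the plate sample mean either way at a set confidence level, mostly lower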
Target sequence (P08482 whole entry, looked up): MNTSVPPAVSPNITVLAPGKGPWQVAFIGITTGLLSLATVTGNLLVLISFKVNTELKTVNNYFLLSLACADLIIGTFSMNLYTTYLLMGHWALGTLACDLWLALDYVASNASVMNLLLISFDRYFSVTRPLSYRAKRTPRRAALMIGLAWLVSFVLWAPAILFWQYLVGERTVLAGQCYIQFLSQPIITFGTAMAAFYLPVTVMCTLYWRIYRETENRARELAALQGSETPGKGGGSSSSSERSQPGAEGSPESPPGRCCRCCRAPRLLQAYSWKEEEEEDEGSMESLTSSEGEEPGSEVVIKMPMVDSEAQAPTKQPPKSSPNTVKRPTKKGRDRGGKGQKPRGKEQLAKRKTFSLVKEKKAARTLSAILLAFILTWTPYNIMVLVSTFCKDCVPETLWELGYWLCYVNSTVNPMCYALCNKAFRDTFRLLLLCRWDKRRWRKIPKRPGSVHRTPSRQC
M1 agonist conf – rat M1 muscarinic agonism, confirmation | shares compounds with M1 ag | CHO-M1 cells, Fluo-4 calcium fluorescence, agonist mode; actives lie on both sides | fluorescence change (max-min) at 10 µM | hit rate 19% among 1,700;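 active = fluorescence change differs from the solvent-only DMSO control mean at a set confidence level in both duplicate runs; inconclusive = differs from solvent-only control mean in just one of two runs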;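 also: an EC20 dose of acetylcholine follows compound addition during the same imaging run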
M4 ag counter – rat M4 muscarinic agonism, M1 counter-screen | CHO M4/Gqi5 cells, Fluo-4 calcium fluorescence, agonist mode; actives lie on both sides | shares compounds with M1 ag | AID 1741 | hit rate 9% among 1,700 | fluorescence change (max-min) at 10 µM;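 active = fluorescence change differing from the plate's solvent-only control wells at 99.7% confidence in both duplicates, whether higher or lower; inconclusive = differs from solvent controls in only one of two duplicates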
A number is an active result.

Screening COc1cc(OC)cc(C(=O)Nc2ccc(-n3cnnn3)c(C)c2)c1 returned Ecoli WT expand inactive, M1 ag inactive, WNV NS2B-NS3 inh inactive, AP complement inactive, Ecoli tolC inactive and M1 antag inactive.
Screening CCOc1ccc(S(=O)(=O)n2ccc(C)n2)c2ccccc12 returned Ecoli WT expand inactive, M1 ag 13.3, WNV NS2B-NS3 inh inactive, AP complement inactive, Ecoli tolC inactive, M1 antag inactive, M1 agonist conf inactive and M4 ag counter inactive.
Screening COn1c(SC2CCCCC2)nc2ccccc2c1=O returned Ecoli WT expand inactive, M1 ag inactive, WNV NS2B-NS3 inh inactive, Ecoli tolC inactive and M1 antag inactive.
Screening CCSc1nnc(NC(=O)CSc2nccn2-c2cc(C)cc(C)c2)s1 returned Ecoli WT expand inactive, M1 ag inactive, WNV NS2B-NS3 inh inactive, AP complement inactive, Ecoli tolC inactive and M1 antag inactive.
Screening CCOc1ccccc1NC(=O)c1cccc(NC(=O)c2ccco2)c1 returned Ecoli WT expand inactive, M1 ag 5.57, WNV NS2B-NS3 inh inactive, AP complement inactive, Ecoli tolC inactive, M1 antag inactive, M1 agonist conf inactive and M4 ag counter inactive.
`O=C(c1ccco1)N1CCN(S(=O)(=O)c2ccc(F)cc2)CC1` gave Ecoli WT expand inactive, M1 ag inactive, WNV NS2B-NS3 inh inactive, AP complement inactive, Ecoli tolC inactive and M1 antag inactive.
Screening CCN(CC)c1ccc2cc(NC(=O)CCC(=O)O)c(=O)oc2c1 returned Ecoli WT expand inactive, M1 ag 289, WNV NS2B-NS3 inh inactive, AP complement inactive, Ecoli tolC inactive, M1 antag -1.65, M1 agonist conf 1953 and M4 ag counter 1754.
Cc1c(NC(=O)C(C)OC(=O)CC2Sc3ccccc3NC2=O)c(=O)n(-c2ccccc2)n1C (stereo not given) was read as Ecoli WT expand inactive, M1 ag inactive, WNV NS2B-NS3 inh inactive, AP complement inactive, Ecoli tolC inactive and M1 antag inactive.
Screening CC1(C)Cc2nc3sc4c(N(CCO)CCO)ncnc4c3cc2CO1 returned Ecoli WT expand inactive, M1 ag 2.84, WNV NS2B-NS3 inh inactive, Ecoli tolC inactive, M1 antag inactive, M1 agonist conf inconclusive and M4 ag counter inactive.
`CC1CCc2cccc3c2N1c1cc(C#N)c(C#N)cc1O3` (stereo not given) gave Ecoli WT expand inactive, M1 ag 11.4, WNV NS2B-NS3 inh inactive, AP complement inactive, Ecoli tolC inactive, M1 antag inactive, M1 agonist conf inconclusive and M4 ag counter inactive.
Screening CCn1c(C)cc2c(c1=O)C(c1ccccc1Br)C(C#N)=C(N)O2 (stereo not given) returned Ecoli WT expand inactive, WNV NS2B-NS3 inh inactive, AP complement inactive and Ecoli tolC inactive.
O=C(CCCn1c(=O)c2sccc2n(CC(=O)OCc2ccccc2)c1=O)NCc1ccco1 was read as Ecoli WT expand inactive, M1 ag 4.7, WNV NS2B-NS3 inh inactive, AP complement inactive, Ecoli tolC inactive, M1 antag inactive, M1 agonist conf -28 and M4 ag counter -72.
`CCCCOC(=O)CSc1n[nH]c(=O)[nH]c1=O` gave Ecoli WT expand inactive.
Screening C=CCn1c(SCCOC)nc2c1c(=O)[nH]c(=O)n2C returned Ecoli WT expand inactive, M1 ag inactive, WNV NS2B-NS3 inh inactive, AP complement inactive, Ecoli tolC inactive and M1 antag inactive.
CCOC(=O)c1c(NC(=O)CSc2nnc(CNC(=O)c3ccco3)n2C)sc2c1CCC2 was read as Ecoli WT expand inactive, M1 ag inactive, WNV NS2B-NS3 inh inactive, AP complement inactive, Ecoli tolC inactive and M1 antag inactive.
For c1ccc2sc(SN3CCOCC3)nc2c1 the results were Ecoli WT expand inactive, M1 ag inactive, WNV NS2B-NS3 inh inactive, AP complement inactive, Ecoli tolC inactive and M1 antag inactive.
O=C(Nc1ccc(Cl)c(Cl)c1)N1CC=CCC1 was read as Ecoli WT expand inactive, WNV NS2B-NS3 inh inactive, AP complement inactive and Ecoli tolC inactive.
`CCOC(=O)C1CCCN(C(=O)Cc2c(C(=O)O)[nH]c3ccccc23)C1` (stereo not given) gave Ecoli WT expand inactive, M1 ag 4.63, WNV NS2B-NS3 inh inactive, AP complement inactive, Ecoli tolC inactive, M1 antag inactive, M1 agonist conf inactive and M4 ag counter inactive.
For CCCn1c(SCCc2ccccc2)nc2c1c(=O)[nH]c(=O)n2C the results were Ecoli WT expand inactive, M1 ag 4.74, WNV NS2B-NS3 inh inactive, AP complement inactive, Ecoli tolC inactive, M1 antag inactive, M1 agonist conf inconclusive and M4 ag counter inactive.
`O=C(CC(NS(=O)(=O)c1ccc(Cl)cc1)c1ccco1)NCc1ccco1` (stereo not given) gave Ecoli WT expand inactive, M1 ag -2.9, WNV NS2B-NS3 inh inactive, AP complement inactive, Ecoli tolC inactive, M1 antag inactive, M1 agonist conf inconclusive and M4 ag counter inactive.
`Cc1cccc2cc3c(N)c(C(=O)N4CCOCC4)sc3nc12` gave Ecoli WT expand inactive, M1 ag 7, WNV NS2B-NS3 inh inactive, Ecoli tolC inactive, M1 antag inactive, M1 agonist conf inconclusive and M4 ag counter inactive.
Screening O=C1C2C3CCCC3=C3CCCC3C2C(=O)N1c1cccc(Cl)c1 (stereo not given) returned Ecoli WT expand inactive, M1 ag inactive, WNV NS2B-NS3 inh inactive, AP complement inactive, Ecoli tolC inactive and M1 antag inactive.
COc1ccc(S(=O)(=O)N(CC(=O)NCC2CCCO2)c2ccccc2)cc1OC (stereo not given) was read as Ecoli WT expand inactive, M1 ag inactive, WNV NS2B-NS3 inh inactive, AP complement inactive, Ecoli tolC inactive and M1 antag inactive.
For CCOc1ccc(C(=O)NCCC(=O)NCCCC(=O)O)cc1 the results were Ecoli WT expand inactive, M1 ag inactive, WNV NS2B-NS3 inh inactive, AP complement inactive, Ecoli tolC inactive and M1 antag inactive.
For CCOC(=O)N1CCC(NCCNC(=O)c2cccs2)CC1 the results were Ecoli WT expand inactive, M1 ag 28, WNV NS2B-NS3 inh inactive, AP complement inactive, Ecoli tolC inactive, M1 antag -2.6, M1 agonist conf 256 and M4 ag counter inconclusive.
`O=C(CN(Cc1ccccc1Cl)C(=O)Cn1nnc(-c2cccs2)n1)NCC1CCCO1` (stereo not given) gave Ecoli WT expand inactive, M1 ag 7.71, WNV NS2B-NS3 inh inactive, AP complement inactive, Ecoli tolC inactive, M1 antag inactive, M1 agonist conf inactive and M4 ag counter inactive.
Screening CC(=O)Nc1ccc(S(=O)(=O)N2CCN(c3cc(C)nc4ccccc34)CC2)cc1 returned Ecoli WT expand inactive, M1 ag inactive, WNV NS2B-NS3 inh inactive, AP complement inactive, Ecoli tolC inactive and M1 antag inactive.
`CN(C)/C=C1\C(=O)c2ccc(N(C)C)nc2CC1c1ccccc1` (stereo not given) gave M1 ag inactive, WNV NS2B-NS3 inh inactive, AP complement inactive, Ecoli tolC inactive and M1 antag inactive.

High-throughput results as filed in PubChem.
